Measurements from ChEMBL document CHEMBL2157987, “Benzimidazole bearing oxadiazole and triazolo-thiadiazoles nucleus: design and synthesis as anticancer agents” (2012).

Tests used:
Assay type in all cases: functional
MDA-MB-435 [1] = assay: Cytotoxicity against human MDA-MB-435 cells assessed as cell growth at 10 uM after 48 hrs by SRB assay; details: MDA-MB-435, 48 h, read-out: Activity
Summary of the method: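 NCI single-dose screen at 10 µM. Cells were incubated 48 h and the end point was read by sulforhodamine B protein staining. Results are given as percent growth of treated cells relative to untreated controls. Growth of 32% or less was counted as active.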

CCRF-CEM = assay: Cytotoxicity against human CCRF-CEM cells after 48 hrs by SRB assay
Summary of the method: (§1)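 Five-dose NCI-60 panel screen: cells grown in RPMI 1640 with 5% FBS and 2 mM L-glutamine, preincubated 24 h at 37 °C, 5% CO2. Five 10-fold dilutions, 0.01–100 µM, applied for 48 h. Fixed with cold TCA (10% final), stained with 0.4% SRB, absorbance read at 515 nm. GI50, TGI and LC50 were taken from log concentration versus % growth curves using time-zero plates.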

K562 = assay: Cytotoxicity against human K562 cells after 48 hrs by SRB assay; details: K562, 48 h; summary of the method: as §1
RPMI-8226 = assay: Cytotoxicity against human RPMI8226 cells after 48 hrs by SRB assay; details: RPMI-8226, 48 h; summary of the method: as §1
A549 = assay: Cytotoxicity against human A549 cells after 48 hrs by SRB assay; details: A549, 48 h; summary of the method: as §1
NCI-H226 = assay: Cytotoxicity against human NCI-H226 cells after 48 hrs by SRB assay; details: NCI-H226, 48 h; summary of the method: as §1
HCC 2998 = assay: Cytotoxicity against human HCC2998 cells after 48 hrs by SRB assay; details: HCC 2998, 48 h; summary of the method: as §1
SF-295 = assay: Cytotoxicity against human SF295 cells after 48 hrs by SRB assay; details: SF-295, 48 h; summary of the method: as §1
M14 = assay: Cytotoxicity against human M14 cells after 48 hrs by SRB assay; details: M14, 48 h; summary of the method: as §1
MDA-MB-435 [2] = assay: Cytotoxicity against human MDA-MB-435 cells after 48 hrs by SRB assay; details: MDA-MB-435, 48 h; summary of the method: as §1
SK-MEL-28 = assay: Cytotoxicity against human SK-MEL-28 cells after 48 hrs by SRB assay; details: SK-MEL-28, 48 h; summary of the method: as §1
OVCAR-3 = assay: Cytotoxicity against human OVCAR3 cells after 48 hrs by SRB assay; details: OVCAR-3, 48 h; summary of the method: as §1
OVCAR-5 = assay: Cytotoxicity against human OVCAR5 cells after 48 hrs by SRB assay; details: OVCAR-5, 48 h; summary of the method: as §1
RXF 393 = assay: Cytotoxicity against human RXF393 cells after 48 hrs by SRB assay; details: RXF 393, 48 h; summary of the method: as §1
SN12C = assay: Cytotoxicity against human SN12C cells after 48 hrs by SRB assay
Summary of the method: (§2)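 Cells were grown in RPMI 1640 with 5% FBS and 2 mM L-glutamine, then held 24 h at 37 °C and 5% CO2 before dosing. TCA-fixed time-zero plates were kept. Compound was dissolved in DMSO and given at five 10-fold dilutions for 48 h. Cells were fixed with cold TCA (10% final), stained with 0.4% SRB and read at 515 nm. GI50, TGI and LC50 came from Ti/Tz/control growth formulas.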

UO-31 = assay: Cytotoxicity against human UO31 cells after 48 hrs by SRB assay; details: UO-31, 48 h; summary of the method: as §2
DU-145 = assay: Cytotoxicity against human DU145 cells after 48 hrs by SRB assay; details: DU-145, 48 h; summary of the method: as §1
MDA-MB-231 = assay: Cytotoxicity against human MDA-MB-231 cells after 48 hrs by SRB assay; details: MDA-MB-231, 48 h; summary of the method: as §1
Hs-578T = assay: Cytotoxicity against human Hs578T cells after 48 hrs by SRB assay; summary of the method: as §1
BT-549 = assay: Cytotoxicity against human BT549 cells after 48 hrs by SRB assay; details: BT-549, 48 h; summary of the method: as §1
MDA-MB-468 = assay: Cytotoxicity against human MDA-MB-468 cells after 48 hrs by SRB assay; details: MDA-MB-468, 48 h; summary of the method: as §1
[3] = read-out: LC50 (the source's name)
[4] = read-out: pLC50 (the source's name) (converted)

## Nc1cc(Br)c(-c2nnc(CCC(=O)c3nc4ccccc4[nH]3)o2)c(Br)c1
MDA-MB-435 [1]
  growth at 10 µM: 5.71%
CCRF-CEM
  GI50: 3.8 µM
CCRF-CEM; [3]
  CC50: > 100 µM
CCRF-CEM; read-out: TGI
  TGI: > 100 µM
CCRF-CEM; [4]
  CC50: > 100 µM
CCRF-CEM; read-out: pTGI
  TGI: > 100 µM
K562
  GI50: 2.88 µM
K562; [3]
  CC50: > 100 µM
K562; read-out: TGI
  TGI: > 100 µM
K562; [4]
  CC50: > 100 µM
K562; read-out: pTGI
  TGI: > 100 µM
RPMI-8226
  GI50: 4.17 µM
RPMI-8226; [3]
  CC50: > 100 µM
RPMI-8226; read-out: TGI
  TGI: > 100 µM
RPMI-8226; [4]
  CC50: > 100 µM
RPMI-8226; read-out: pTGI
  TGI: > 100 µM
A549
  GI50: 27.5 µM
A549; [3]
  CC50: > 100 µM
A549; read-out: TGI
  TGI: > 100 µM
A549; [4]
  CC50: > 100 µM
A549; read-out: pTGI
  TGI: > 100 µM
NCI-H226
  GI50: 22.4 µM
NCI-H226; [3]
  CC50: > 100 µM
NCI-H226; read-out: TGI
  TGI: > 100 µM
NCI-H226; [4]
  CC50: > 100 µM
NCI-H226; read-out: pTGI
  TGI: > 100 µM
HCC 2998
  GI50: 11 µM
HCC 2998; [3]
  CC50: > 100 µM
HCC 2998; read-out: TGI
  TGI: 42.5 µM
HCC 2998; [4]
  CC50: > 100 µM
HCC 2998; read-out: pTGI (converted)
  TGI: 42.7 µM
SF-295
  GI50: 9.77 µM
SF-295; [3]
  CC50: > 100 µM
SF-295; read-out: TGI
  TGI: 35.6 µM
SF-295; [4]
  CC50: > 100 µM
SF-295; read-out: pTGI (converted)
  TGI: 35.5 µM
M14
  GI50: 17.4 µM
M14; [3]
  CC50: > 100 µM
M14; read-out: TGI
  TGI: 55.5 µM
M14; [4]
  CC50: > 100 µM
M14; read-out: pTGI (converted)
  TGI: 55 µM
MDA-MB-435 [2]
  GI50: 1.55 µM
MDA-MB-435 [2]; [3]
  CC50: 8.83 µM
MDA-MB-435 [2]; read-out: TGI
  TGI: 3.71 µM
MDA-MB-435 [2]; [4]
  CC50: 8.91 µM
MDA-MB-435 [2]; read-out: pTGI (converted)
  TGI: 3.72 µM
SK-MEL-28
  GI50: 6.31 µM
SK-MEL-28; [3]
  CC50: > 100 µM
SK-MEL-28; read-out: TGI
  TGI: 79 µM
SK-MEL-28; [4]
  CC50: > 100 µM
SK-MEL-28; read-out: pTGI (converted)
  TGI: 79.4 µM
OVCAR-3
  GI50: 2.63 µM
OVCAR-3; read-out: LC50
  LC50: > 100 µM
OVCAR-3; read-out: TGI
  TGI: 6.98 µM
OVCAR-3; read-out: pLC50 (converted)
  LC50: > 100 µM
OVCAR-3; read-out: pTGI (converted)
  TGI: 6.92 µM
OVCAR-5
  GI50: 29.5 µM
OVCAR-5; read-out: LC50
  LC50: > 100 µM
OVCAR-5; read-out: TGI
  TGI: > 100 µM
OVCAR-5; read-out: pLC50 (converted)
  LC50: > 100 µM
OVCAR-5; read-out: pTGI
  TGI: > 100 µM
RXF 393
  GI50: 12.9 µM
RXF 393; [3]
  CC50: > 100 µM
RXF 393; read-out: TGI
  TGI: 58.6 µM
RXF 393; [4]
  CC50: > 100 µM
RXF 393; read-out: pTGI (converted)
  TGI: 58.9 µM
SN12C
  GI50: 29.5 µM
SN12C; [3]
  CC50: > 100 µM
SN12C; read-out: TGI
  TGI: > 100 µM
SN12C; [4]
  CC50: > 100 µM
SN12C; read-out: pTGI
  TGI: > 100 µM
UO-31
  GI50: 4.07 µM
UO-31; [3]
  CC50: > 100 µM
UO-31; read-out: TGI
  TGI: > 100 µM
UO-31; [4]
  CC50: > 100 µM
UO-31; read-out: pTGI
  TGI: > 100 µM
DU-145
  GI50: 5.37 µM
DU-145; read-out: LC50
  LC50 (50% lethal concentration): > 100 µM
DU-145; read-out: TGI
  TGI: 53.5 µM
DU-145; read-out: pLC50 (converted)
  LC50 (50% lethal concentration): > 100 µM
DU-145; read-out: pTGI (converted)
  TGI: 53.7 µM
MDA-MB-231
  GI50: 10.2 µM
MDA-MB-231; read-out: LC50
  LC50: > 100 µM
MDA-MB-231; read-out: TGI
  TGI: 86.8 µM
MDA-MB-231; read-out: pLC50 (converted)
  LC50: > 100 µM
MDA-MB-231; read-out: pTGI (converted)
  TGI: 87.1 µM
Hs-578T
  GI50: 3.72 µM
Hs-578T; [3]
  CC50: > 100 µM
Hs-578T; read-out: TGI
  TGI: 31.7 µM
Hs-578T; [4]
  CC50: > 100 µM
Hs-578T; read-out: pTGI (converted)
  TGI: 31.6 µM
BT-549
  GI50: 6.76 µM
BT-549; [3]
  CC50: > 100 µM
BT-549; read-out: TGI
  TGI: > 100 µM
BT-549; [4]
  CC50: > 100 µM
BT-549; read-out: pTGI
  TGI: > 100 µM
MDA-MB-468
  GI50: 1.95 µM
MDA-MB-468; read-out: LC50
  LC50: > 100 µM
MDA-MB-468; read-out: TGI
  TGI: 6.97 µM
MDA-MB-468; read-out: pLC50 (converted)
  LC50: > 100 µM
MDA-MB-468; read-out: pTGI (converted)
  TGI: 6.92 µM
